Bioassay records from PubChem BioAssay.
Sampled rows, rich in hits. Any-hit rate of the full collection: about 2.5%.
MT1-MMP txn act: MT1-MMP promoter reporter activation – cell-based, luciferase luminescence, primary screen; HT1080 MT1-MMP promoter luciferase reporter, overnight; hits give high values; activation factor at 10 µM; AID 750, 2007; 86,000 compounds, 0.16% hits;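 active = activation factor of at least 2 for MT1-MMP transcription at 10 µM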
ROCK2 inh: inhibitors of human ROCK2 kinase, primary screen, biochemical, high-throughput, luminescence. purified ROCK2, Kinase-Glo ATP depletion luminescence. inhibition, % at 6 µM. 60,000 compounds, 0.35% hits;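 active = inhibition above the screen-wide mean inhibition plus 3 SD, cut at about 18% in these data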;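 note: plate controls were DMSO wells for no effect and Y-27632 control wells after no-enzyme background subtraction for full effect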
PKA inh: inhibitors of human PKA kinase activity, primary screen, biochemical, ATP-depletion luminescence, Kemptide substrate | AID 524, 2006 | 65,000 compounds, 0.1% hits | inhibition, % at 6 µM | cAMP-dependent protein kinase catalytic subunit alpha (Homo sapiens), P17612 | PKA Kemptide phosphorylation, Kinase-Glo ATP luminescence;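 active = inhibition above the screen-wide mean inhibition plus 3 SD, cut at about 21% in these data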
SF1 activator: activators of human SF-1, primary screen, cell-based, CHO-K1, Gal4-SF-1 LBD, luciferase luminescence; Steroidogenic factor 1 (Homo sapiens), Q13285; CHO-K1 Gal4-SF-1 LBD luciferase reporter; % increase over DMSO SF-1-specific signal; activation, % at 10 µM; 65,000 compounds, 1.9% hits; AID 522, 2006;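 active = activation above the mean activation of all tested compounds plus 3 SD, cut at about 50% in these data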
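Compound – one dose, 10 µM compound, 1% DMSO · Test system – transient Gal4-SF-1 LBD reporter, CHO-K1 · Input – 4,000 cells in each well · Read-out basis – percent activation relative to DMSO median and mock-transfected background · Replicates – single measurement per compound · Technique – steady-glow luciferase luminescence, read after 15 min reagent incubation · Timing – 20 h compound treatment, 37 °C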
JNK3 blocker: JNK3 kinase activity inhibitors, primary screen, biochemical, human, purified enzyme; inhibition, % at 8 µM; HTS; 60,000 compounds, 0.61% hits; Mitogen-activated protein kinase 10 (Homo sapiens), P53779; in the data active = inhibition above about 17%;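 note: 0% = DMSO and 100% = reference inhibitor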
RORA act: activators of orphan receptor RORA, primary screen, cell-based, luminescence. CHO-K1 Gal4-RORA LBD luciferase reporter; percent increase over mock-subtracted basal signal. Nuclear receptor ROR-alpha (Homo sapiens), P35398. activation, % at 10 µM. 65,000 compounds, 1.5% hits;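 active = activation above the mean of all tested compounds plus 3 SD, cut at about 49% in these data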;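 note: 0% = DMSO-treated RORA cells and 100% = added signal equal to DMSO minus mock-transfected cells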
Target sequence (P35398 whole entry, looked up, the tested form may be a part): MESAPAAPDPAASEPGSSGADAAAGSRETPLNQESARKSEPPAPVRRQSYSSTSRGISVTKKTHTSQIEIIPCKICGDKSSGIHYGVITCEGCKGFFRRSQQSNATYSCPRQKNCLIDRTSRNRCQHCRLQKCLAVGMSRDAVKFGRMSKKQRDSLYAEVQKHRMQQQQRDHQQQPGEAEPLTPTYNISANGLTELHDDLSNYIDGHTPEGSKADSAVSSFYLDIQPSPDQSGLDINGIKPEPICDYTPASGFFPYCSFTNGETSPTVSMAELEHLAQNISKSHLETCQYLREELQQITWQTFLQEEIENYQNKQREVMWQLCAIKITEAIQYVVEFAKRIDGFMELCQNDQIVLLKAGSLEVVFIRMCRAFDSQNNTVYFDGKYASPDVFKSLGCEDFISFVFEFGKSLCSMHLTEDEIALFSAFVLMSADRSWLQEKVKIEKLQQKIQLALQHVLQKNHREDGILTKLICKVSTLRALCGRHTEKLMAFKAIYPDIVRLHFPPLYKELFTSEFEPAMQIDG
The depositor's hits bear a star; . = no result given.

SMILES	MT1-MMP txn act	ROCK2 inh	PKA inh	SF1 activator	JNK3 blocker	RORA act
CCOC(=O)c1[nH]c(C)c(C(=O)Nc2cccc(Cl)c2C)c1C	1.1	-0.3	-1.9	30.1	-4.0	64.2*
Cc1cccc2sc(NC(=O)c3ccc(Cl)s3)nc12	1.7	6.1	9.4	49.8*	-6.2	22.7
CCOC(=O)c1[nH]c(C)c(C(=O)Nc2ccc(Cl)cc2)c1C	1.2	-0.7	2.9	24.0	9.4	6.2
CCn1nnc(NC(=O)c2cccnc2)n1	1.2	-3.0	4.1	5.5	4.5	4.3
CCn1cc(Br)c(C(=O)Nc2cccc(SC)c2)n1	1.6	4.7	12.2	50.3*	0.9	48.1
Cc1c(OCC(=O)OC(C)C)ccc2c3c(c(=O)oc12)CCC3	0.9	6.6	0.5	-7.8	-0.6	-7.3
CC(C)(C)NC(=O)c1ccc2nccnc2c1	1	5.8	10.6	2.6	3.0	-20.0
O=C(c1nn(Cc2ccccc2)c(=O)c2ccccc12)N1CCN(C/C=C/c2ccccc2)CC1	1	.	.	.	.	.
c1ccc(CNc2nc3ccccc3[nH]2)cc1	1	.	1.2	0.4	.	-13.5
Cc1ccc(C(=O)/C=C/Nc2ccccc2C(N)=O)o1	0.9	-0.6	-1.4	63.2*	-1.4	34.5
CCCNc1ncnc2c1cnn2-c1ccc(OC)cc1	0.8	-9.4	2.5	45.9	6.0	-4.0
CC(C)(C)C(=O)c1sc(Nc2ccccc2)nc1N	1.9	27.2*	14.3	48.3	7.0	21.4
COc1ccc(CN(Cc2cccnc2)S(=O)(=O)c2ccc(-n3cnnn3)c(C)c2)cc1OC	1.1	-5.5	-5.8	-13.0	-8.7	0.7
Cc1ccc(C2=Nc3ccccc3NC(C)(c3ccc(C)o3)C2)o1 (stereo not given)	1.2	3.5	7.7	106.5*	1.9	52.7*
COC(=O)c1sc2ncn(-n3c(C)ccc3C)c(=O)c2c1C	1.2	.	.	.	.	.
CC(=O)c1oc2ccccc2c1N	1.1	4.6	6.8	11.3	-2.8	-7.9
O=C1C(Cl)=C(NC2CCc3ccccc32)C(=O)c2ncccc21 (stereo not given)	1.1	.	.	.	.	.
Clc1ccc2[nH]c3c(c2c1)CCc1cn[nH]c1-3	1.2	3.7	8.8	16.1	85.0*	32.7
N#CCC(=O)N1CCn2c1nc1ccccc12	1.1	6.9	7.4	-14.6	-2.4	-17.3
CCC(=O)Nc1ccc(-c2nc(-c3ccccc3)n(CC(=O)N3CCCCC3)n2)cc1	1.1	5.0	7.6	19.1	-2.9	6.4
NC/C(=N\O)c1ccc(Cl)cc1Cl	1.1	6.6	9.2	-3.6	4.7	0.1
Cc1ccc2c(CC(=O)OC(C)C(=O)NCc3ccc4c(c3)OCO4)coc2c1 (stereo not given)	1.2	6.0	6.7	2.8	5.0	-0.9
CCC1=C2CC[C@H]3C(=O)N(c4ccccc4)C(=O)[C@H]3[C@H]2[C@@]2(Cc3ccccc3)C(=NCC3CC3)OC(=O)N2C1=O	1	.	.	.	.	.
CC(=O)c1ccc(OCC(O)COc2ccc(C(C)=O)cc2)cc1	1	18.6*	17.2	9.4	3.2	9.8
Fc1ccccc1CSc1nc2ncccc2[nH]1	1.3	2.5	-5.4	51.1*	7.2	34.0
SMILES	MT1-MMP txn act	ROCK2 inh	PKA inh	SF1 activator	JNK3 blocker	RORA act
Cn1ncc2nc[nH]c(=O)c21	1.1	-3.2	-3.1	3.4	-4.8	-2.1
CN(C)c1ccc(-c2ccccc2)nn1	1.2	.	4.6	26.5	.	55.6*
Cc1cc(N2CCN(C(=O)c3ccco3)CC2)n2ncc(-c3ccccc3)c2n1	1.9	-0.4	-1.9	65.3*	2.3	30.3
O=C1CCCc2c1[nH]c1ccccc21	1.2	3.4	6.5	14.2	3.1	17.2
CCCOCCOC(=O)C1=C(C)NC(=O)NC1c1cc(Cl)c(O)c(OC)c1 (stereo not given)	1.2	3.4	3.4	-1.8	3.4	-11.4
Cn1c(SCc2ccccc2F)nc2cccnc21	1.5	4.0	8.4	6.5	4.3	80.1*
CC(=O)c1ccc(Nc2ncnc3c2oc2ccccc23)cc1	1.3	1.9	-7.0	89.0*	7.1	22.8
Cc1ccc(S(=O)(=O)/C(C#N)=C/c2c(N3CC(C)OC(C)C3)nc3c(C)cccn3c2=O)cc1 (stereo not given)	1	.	.	.	.	.
COc1ccc2c(c1OC)C(=O)N(c1cccc(C(F)(F)F)c1)C2	1.7	1.0	2.3	58.8*	3.6	30.1
Cc1sc2c(c1C)CN(Cc1ccco1)CN2C(=O)c1ccccc1	2.1*	4.8	6.3	22.4	-3.4	20.0
CCC(C)NC(=O)c1cc(-c2ccc(OC)cc2)on1 (stereo not given)	1.4	.	-1.2	42.6	.	59.9*
CCCCc1c(C)nc(N)[nH]c1=O	1	18.4*	7.3	-3.7	2.0	-11.3
Cn1c(C(C#N)C(=O)Cc2cccc3ccccc23)nc2ccccc21 (stereo not given)	1	.	-9.9	-5.7	.	-22.2
c1ccn2c(SCc3ccc4c(c3)OCO4)nnc2c1	1.3	6.5	10.3	40.2	3.1	22.9
COC(=O)[C@@H]1C[C@H]1[C@@H](NS(=O)(=O)c1ccc2ccccc2c1)c1ccccc1	1.3	.	.	.	.	.
COC(=O)c1c(NC(=O)C2CCCO2)sc2c1CCC2 (stereo not given)	1	.	.	.	.	.
COc1cccc(C(=O)N(CN2CCCC2=O)c2ccccc2OC)c1	1.2	-3.7	-0.3	3.1	1.0	-3.8
CCn1cc(Br)c(C(=O)NC(C)c2ccccc2)n1 (stereo not given)	1.1	3.5	0.6	-7.2	0.8	-1.0
O=C(CCSc1ccccc1)N1CCOCC1	1.4	-2.0	2.3	52.5*	-5.4	32.1
CC1=C(C(=O)OCc2ccccc2)C(c2ccccc2OC(=O)c2ccc(I)cc2)NC(=O)N1CCCC(=O)O (stereo not given)	1.1	.	.	.	.	.
Cc1cc(C(=O)Nc2ccccn2)cs1	0.7	-9.0	-2.8	62.2*	12.4	55.9*
Nc1c(C(=O)c2ccc(F)cc2)oc2ccccc12	1.4	-3.7	2.5	17.7	9.2	7.6
CC(=O)Nc1c(O)nc(SCC(=O)Nc2ccc(C(C)=O)cc2)[nH]c1=O	1.7	9.0	7.2	49.9*	5.3	58.1*
CCOc1ccc(-c2nc(N)ncc2-c2ccccc2)c(O)c1	1.1	16.8	10.8	-29.0	50.7*	12.5
O=S(=O)(NCCSc1nnnn1-c1ccccc1)c1cccs1	1.3	5.4	10.3	54.1*	2.5	22.1
CCN(CC)S(=O)(=O)c1cc(C(=O)Nc2ccc(Cl)cn2)ccc1C	0.9	-0.9	2.6	61.3*	7.1	46.7
Cc1c(-c2nc(N)nc(Nc3ccc(F)cc3)n2)oc2ccccc12	1.7	13.4	9.0	77.9*	16.5	73.8*
c1cnc2c(OCc3nc4ccccc4[nH]3)cccc2c1	1.2	1.8	2.0	65.1*	-10.0	82.3*
